Unmarked numbers belong to inactive results. Results filed as inconclusive are left out. The source made the active and inactive calls.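 The calls were made as follows, unless noted: active = cell viability at or below a set limit in both duplicate runs, the limit being the all-compound median minus 4 SD (cut at about 23% in these data, passing the limit was not always enough); inconclusive = no clear call, values can overlap the other calls; inactive = the rest.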
Experiments:
[1] = S. cerevisiae growth inhibition in permissive medium (OD615), pilot counter-assay for S. cerevisiae lifespan shortening project, permissive growth control (AID 705;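 active = growth inhibition above 25% in both replicates, a cutoff set 3 SD above the mean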); conditions: OD615, 24 h, at 10 µM, hits give high values
How it was run: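 Material: engineered DeaD yeast; compound dosing: one dose 10 µM, DMSO 0.25% final; measure: yeast growth inhibition indicated by reduced 24 h OD615; detection: OD615 turbidity read; incubation: cells pre-grown 4 h, then 24 h compound exposure, 30 °C humidified; medium: permissive synthetic complete medium with raffinose and galactose carbon sources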

[2] = S. cerevisiae growth inhibition in restrictive medium, OD615, pilot screen, restrictive growth control, yeast lifespan reduction project (AID 706;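 active = growth inhibition above a set limit, 3 SD over mean compound inhibition, in both replicates, cut at about 43% in these data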;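 also: modified DeaD lifespan yeast strain shifted to restrictive glucose medium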); conditions: OD615, 48 h, at 10 µM, hits give high values
How it was run: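 material = engineered S. cerevisiae DeaD strain | medium = glucose-based CSMM-D restrictive medium | times = 4 h pre-incubation, 48 h exposure at 30 °C | technique = OD615 absorbance reading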

[3] = doxorubicin toxicity protection in MRP-1 cells – H69AR cells, CellTiter-Glo, duplicate, MRP-1 activator project, pilot screen (AID 807;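 active = viability increase at or above a cutoff of the median across tested compounds plus 3 SD, cut at about 8.5% in these data, passing the limit was not always enough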;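 also: compound pretreatment 18-22 h then 72 h combined with doxorubicin; 0% = doxorubicin alone and 100% = vehicle without doxorubicin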); conditions: H69AR viability with doxorubicin, CellTiter-Glo luminescence; at 10 µM; hits give high values
[4] = viability of HCT116 without oncogenic beta-catenin – human colon tumor cells, pilot screen (AID 823); conditions: HCT116 beta-catenin knockout viability, CellTiter-Glo, 60 h; at 10 µM; hits give low values;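 also: 0% = wells killed by 20 µM Hyamine and 100% = untreated DMSO cell wells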
[5] = viability of PTEN-null HCT116 cells – cell-based, HCT116 clonal line, CellTiter-Glo, pilot screen (AID 824;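 active = viability at or below 27.92% in each of two runs, the all-compound median minus 4 SD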;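 also: 0% = 20 µM Hyamine control and 100% = vehicle cell control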); conditions: HCT116 PTEN-deleted viability, 60 h, at 10 µM, hits give low values
[6] = RAM pathway blockade in budding yeast – dse1pr::URA3 reporter, 5-FOA selection, pilot screen (AID 869;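 active = inhibition over a set limit, the all-compound mean plus 3 SD, in both replicate runs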;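 also: 0% = DMSO wells with no growth and 100% = 10 µM 1-NA-PP1 with full growth; RAM network block rescues cells from 5-FOA so hits raise OD615 growth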); conditions: S. cerevisiae dse1pr::URA3 5-FOA growth, OD615, 2 d; at 10 µM; hits give high values; strain carries analog-sensitive mutant Cbk1 kinase

Row | Compound | growth inhibition [1] [%] | growth inhibition [2] [%] | viability increase [3] | viability [4] [%] | viability [5] [%] | inhibition [6] [%]
1 | CCC(C)(C(=O)NC1CCCC1)N(C(=O)CNC(C)=O)c1ccc(C)cc1 (stereo not given) | -1.46 | -5.89 | -0.57% | 94.2 | 96.7 | 2.1
2 | COc1ccc(OC)c(-c2cc(C(=O)N3CCN(c4ccccc4)CC3)no2)c1 | -11.8 | 20.3 | -2.36% | 96.9 | 88.8 | 1.72
3 | CCOC(=O)C1=C(N)OC2=C(C(=O)CC(C)(C)C2)C1C1CCCCC1 (stereo not given) | -13.2 | -4.08 | -1.22% | 93.3 | 92.9 | 1.4
4 | CCCOC(=O)c1ccc(NC(=O)CCC(=O)OCC)cc1 | -2.93 | 0.845 | -0.37% | 98.8 | 98.6 | 2.24
5 | C=CCSc1nnc2c(n1)OC=Nc1ccccc1-2 | -4.68 | 29.7 | 2.06% | 97.9 | 101 | 3.17
6 | O=C1CCCN1CCCNc1ncnc2c1cnn2-c1ccc(Cl)cc1 | 0.48 | 1.48 | -0.95% | 85 | 77 | 1.3
7 | COC(=O)c1ccc2c(c1)N(Cc1ccccc1F)C(=O)c1ccccc1S2=O (stereo not given) | -13.9 | -2.4 | -4.03% | 75.9 | 74 | 1.02
8 | COCCNc1oc(-c2ccccc2Cl)nc1C#N | -7.99 | -2.94 | -0.81% | 111 | 89.3 | 1.51
9 | CCOC(=O)C1Cn2c(nc3c(c2=O)C2(CCCC2)Cc2ccccc2-3)S1 (stereo not given) | -15.5 | -1.87 | -3.9% | 84.2 | 77.4 | 2.23
10 | Cc1noc(/C=C/N(C)C)c1S(=O)(=O)N1CCCC(C(=O)NCc2cccs2)C1 (stereo not given) | 2 | -3.34 | 10.6% (active) | 93.2 | 88.5 | 0.21
11 | Cn1cccc1Cc1nnc(SCC(=O)Nc2ccc3c(c2)OCCO3)n1CCc1ccccc1 | 6.56 | 22.1 | -1.87% | 90.2 | 81 | 2.25
12 | Cc1cccc(N2CCN(C(=O)c3cc4c(C)nc5ccccc5c4o3)CC2)c1C | -8.18 | -1.81 | 4.84% | 71.7 | 78.2 | -1.31
13 | CCOC(=O)c1cc2c(=O)n3ccccc3nc2n(Cc2ccco2)c1=NC(=O)c1cccnc1 | -1.49 | 14 | 3.61% | 99.5 | 99 | 1.91
14 | COc1ccc(OC)c(NC(=O)CN(c2ccc(C(C)C)cc2)S(=O)(=O)c2c(C)noc2C)c1 | -11.5 | -12.1 | -4.81% | 56.5 | 48.1 | 2.27
15 | CCCCSc1nc2c(c(=O)[nH]c(=O)n2C)n1CCc1ccccc1 | -16.6 | -9.86 | -3.38% | 84.1 | 85.9 | 2.35
16 | Cc1ccccc1S(=O)(=O)Cc1ccc(C(=O)N2CC(C)CC(C)C2)o1 (stereo not given) | -18.1 | -32 | -0.61% | 103 | 90.2 | -0.465
17 | O=C(CCS(=O)(=O)c1cccc2nonc12)N1CC(=O)N(CCc2ccccc2)C(=O)C1 | -5.67 | -8.59 | -3.51% | 95.4 | 92.3 | -0.47
18 | COc1cc(OC)c(NC(=O)CS(=O)(=O)Cc2nc(-c3ccc(C)cc3)oc2C)cc1Cl | -22.6 | -17 | -1.21% | 85.5 | 78.1 | 1.96
19 | CCOC(=O)c1[nH]c(C)c(C(=O)N2CCOCC2)c1C | -6.62 | -4.17 | -0.92% | 109 | 104 | 3.29
20 | C1=C(c2ccccc2)CCN(c2nc3ccccc3n3cnnc23)C1 | -7.88 | 11.2 | -3.98% | 90.4 | 86.8 | 0.34

— PubChem BioAssay
